Results of several laboratories.
Lines come from different studies, so protocols differ.
Target: Serine/threonine-protein kinase 32B (STK32B, Homo sapiens, UniProt Q9NY57)

assay	conditions	remaining binding [%]	SMILES
binding	1 µM	100	F[C@@H]1CCN(c2nccc(-c3cnn4ncccc34)n2)C1
binding, competition with immobilised ligand	1 µM	100	Cc1cnc(Nc2ccc(C(=O)N3CCC(N4CCCC4)CC3)cc2)nc1-c1cc2ccccc2s1
binding	1 µM	100	C[C@H]1CCN(c2nccc(-c3cnn4ncccc34)n2)C1
cell-free assay, competition with immobilised ligand	1 µM	87	O=C(Nc1cnc(Oc2ccc(F)cc2)nc1)N1CCc2ncccc2[C@@H]1c1ccc(F)cc1
binding, competition with immobilised ligand	1 µM	100	O=C(NCCCN1CCOCC1)c1ccc(Nc2ncc(Cl)c(-c3ccc(Cl)s3)n2)cc1
binding	1 µM	100	Cc1cnn2ncc(-c3ccnc(N(C)C)n3)c2c1
cell-free assay, competition with immobilised ligand	1 µM	100	O=C1NC(c2ccccn2)Sc2ccccc21 (centres unmarked)
binding	1 µM	100	CC1CCCN1c1nccc(-c2cnn3ncccc23)n1 (centres unmarked)
binding, competition with immobilised ligand	1 µM	100	O=C(NCCCN1CCOCC1)c1ccc(Nc2nccc(-c3cc4ccccc4s3)n2)cc1
cell-free assay, competition with immobilised ligand	1 µM	100	FC(F)(F)c1ccc2c(c1)nc(-c1cccnc1)n2C1CC1
binding	1 µM	87	CN(CCCC(F)(F)F)c1nccc(-c2cnn3ncccc23)n1
binding, competition with immobilised ligand	1 µM	100	Nc1ncc2c(n1)-c1c([nH]c3ccc(C#CC4CC4)cc13)CCCC2
binding	1 µM	100	N[C@H]1CCN(c2nccc(-c3cnn4ncccc34)n2)C1
cell-free assay, competition with immobilised ligand	5 µM	84	COc1ncc2cc3ccccc3nc2c1C#N
cell-free assay, competition with immobilised ligand	1 µM	100	C[C@@H](c1cccc(C#N)c1)n1cc(Cl)cc(C(N)=O)c1=N
binding, competition with immobilised ligand	1 µM	90	COc1cnc(Nc2cccc(S(N)(=O)=O)c2)nc1N1CCN(c2ccccc2)C(=O)C1
cell-free assay, competition with immobilised ligand	1 µM	98	CCC(=O)N[C@H]1CC[C@@H](C(=O)N(C)c2ccc(-c3nc4ccccc4o3)cc2)C1
binding, competition with immobilised ligand	5 µM	97	FC(F)(F)Oc1cccc(-c2cnc3ccc(-c4ccncc4)nn23)c1
cell-free assay, competition with immobilised ligand	0.1 µM	97	CNC(=O)c1ccc(Nc2ncc(C(F)(F)F)c(NCc3nccnc3N(C)S(C)(=O)=O)n2)cc1
binding, competition with immobilised ligand	1 µM	57	O=C(Nc1c[nH]nc1C(=O)NC1CCNCC1)c1cc(F)cc(F)c1
